In BindingDB's records for PubMed 35349261 (Hospital Regional Universitario, 2022):

Target: T1, Glucagon-like peptide 1 receptor (Rattus norvegicus, UniProt P32301)
T1 sequence (P32301 whole entry): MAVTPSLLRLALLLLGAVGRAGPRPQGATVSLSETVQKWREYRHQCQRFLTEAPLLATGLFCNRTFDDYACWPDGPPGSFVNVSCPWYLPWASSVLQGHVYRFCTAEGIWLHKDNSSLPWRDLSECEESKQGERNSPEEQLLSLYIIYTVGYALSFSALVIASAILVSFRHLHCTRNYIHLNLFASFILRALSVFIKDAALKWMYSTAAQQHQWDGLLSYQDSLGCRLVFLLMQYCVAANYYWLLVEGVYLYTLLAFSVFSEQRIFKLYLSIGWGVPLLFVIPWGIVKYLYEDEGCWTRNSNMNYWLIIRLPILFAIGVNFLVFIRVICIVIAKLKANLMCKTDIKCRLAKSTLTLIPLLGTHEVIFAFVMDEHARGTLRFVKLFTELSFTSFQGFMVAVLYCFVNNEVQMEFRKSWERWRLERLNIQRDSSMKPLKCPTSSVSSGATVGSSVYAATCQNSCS
Assay: Positive allosteric modulator activity at GLP-1R in rat INS1 beta-cells assessed potentiation of GLP-1(7-36)NH2 induced insulin secretion at 0.1 nM incubated for 30 mins in presence of exendin(9-39)NH2 by ELISA
Method in brief: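 Rat INS-1E cells in RPMI 1640 with 10% fetal calf serum at 37 °C, 7.5% CO2. Cells were detached, washed and plated at 100,000 cells/well, then held in glucose-free medium for 1.5 h. […] Insulin in the medium was read by ELISA; data are triplicate.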

FC(F)(F)c1ccc(-c2noc(CN3CCCC(CN4CCOCC4)C3)n2)cc1 (stereo unspecified)
IC50: 6.3 nM
